ChEMBL document CHEMBL4152384, “Pyrtriazoles, a Novel Class of Store-Operated Calcium Entry Modulators: Discovery, Biological Profiling, and in Vivo Proof-of-Concept Efficacy in Acute Pancreatitis” (J Med Chem, 2018)
Activity calls are given as the source filed them. The calls are words filed in the database; no cut-off is given here.

Key:
Mus musculus [1] = experiment: Acute toxicity in CD1 mouse assessed as histological alterations in kidney at 40 mg/kg, ip administered as single dose for 14 days; format: organism-based; settings: in vivo, 336 h
[2] = Cmax in ip dosed CD1 mouse after 1 hr by LC-ESI-MS analysis; format: ADME, organism-based; set-up: route intraperitoneal; settings: in vivo
Mus musculus [3] = experiment: Acute toxicity in CD1 mouse assessed as histological alterations in liver at 40 mg/kg, ip administered as single dose for 14 days; format: organism-based; settings: in vivo, 336 h
[4] = target: Transient receptor potential cation channel subfamily V member 1 (Homo sapiens) (UniProt Q8NER1); experiment: Antagonist activity at TRPV1 (unknown origin) expressed in HEK cells assessed as inhibition of capsaicin-induced calcium increase at 10 uM by fura-2-based assay; format: cell-based
Chain of Transient receptor potential cation channel subfamily V member 1 (Homo sapiens) (Q8NER1 whole entry): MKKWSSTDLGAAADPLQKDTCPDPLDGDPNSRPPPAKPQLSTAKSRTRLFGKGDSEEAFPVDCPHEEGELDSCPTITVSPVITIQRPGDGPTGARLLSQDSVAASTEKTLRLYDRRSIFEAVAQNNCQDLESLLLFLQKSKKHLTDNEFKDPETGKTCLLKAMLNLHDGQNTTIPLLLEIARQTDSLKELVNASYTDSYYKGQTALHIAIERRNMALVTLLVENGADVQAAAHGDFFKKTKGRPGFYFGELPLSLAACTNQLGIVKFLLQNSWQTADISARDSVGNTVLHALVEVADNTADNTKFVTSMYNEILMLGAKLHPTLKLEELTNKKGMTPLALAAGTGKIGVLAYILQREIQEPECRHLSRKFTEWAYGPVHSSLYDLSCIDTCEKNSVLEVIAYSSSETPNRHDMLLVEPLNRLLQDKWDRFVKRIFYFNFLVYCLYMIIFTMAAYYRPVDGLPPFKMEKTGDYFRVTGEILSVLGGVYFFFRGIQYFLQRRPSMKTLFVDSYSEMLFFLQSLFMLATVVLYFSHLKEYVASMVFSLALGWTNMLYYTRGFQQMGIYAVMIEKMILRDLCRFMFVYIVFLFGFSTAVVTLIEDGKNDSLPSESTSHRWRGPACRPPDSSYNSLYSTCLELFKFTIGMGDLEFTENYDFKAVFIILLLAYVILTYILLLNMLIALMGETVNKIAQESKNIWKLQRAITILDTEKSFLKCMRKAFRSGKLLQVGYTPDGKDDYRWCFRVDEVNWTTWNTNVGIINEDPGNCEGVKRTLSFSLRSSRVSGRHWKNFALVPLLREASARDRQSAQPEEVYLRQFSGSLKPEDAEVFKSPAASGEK
Summary of the method: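 TRPV1-overexpressing Hek cells; calcium rise evoked by capsaicin (100 nM), test compounds at 10 μM; peak amplitude read out; mean ± SEM of 600 cells from 30 plates on four separate experimental days.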

Mus musculus [5] = experiment: Volume of distribution in ip dosed CD1 mouse by LC-ESI-MS analysis; format: ADME, organism-based; settings: in vivo
Mus musculus [6] = experiment: Acute toxicity in CD1 mouse assessed as signs of distress at 40 mg/kg, ip administered as single dose for 14 days; format: organism-based; settings: in vivo, 336 h
[7] = system: voltage-gated calcium channel (Mus musculus); experiment: Antagonist activity at voltage-gated calcium channels in C57/BL6 mouse cerebellar granule cells assessed as inhibition of KCl-induced voltage dependent calcium entry at 10 uM by fura-2-based assay
[8] = Drug metabolism in CD1 mouse liver microsomes assessed as 3-(1-(4-(4-((Pentan-2-yloxy)carbonyl)-5-(trifluoromethyl)-1H-pyrazol-1-yl)-phenyl)-1H-1,2,3-triazol-4-yl)benzoic Acid metabolite formation at 50 uM after 60 mins by mass spectroscopic analysis; format: ADME, microsome
[9] = target: Short transient receptor potential channel 1 & 3/Stromal interaction molecule 1/Calcium release-activated calcium channel protein 1 (Homo sapiens, UniProt P48995+Q13507+Q13586+Q96D31); experiment: (§1) Modulation of TRPC1/TRPC3/STIM1/Orai1 in HEK cells assessed as induction of store-operated calcium entry by measuring residual activity preincubated for 30 mins followed by tBhQ-mediated Ca2+ depletion and Ca2+ re-addition to extracellular solution measured for 600 secs by Fluo-4 AM-based fluorometric assay relative to control; format: cell-based
Chain of Short transient receptor potential channel 1 & 3/Stromal interaction molecule 1/Calcium release-activated calcium channel protein 1 (Q96D31 whole entry): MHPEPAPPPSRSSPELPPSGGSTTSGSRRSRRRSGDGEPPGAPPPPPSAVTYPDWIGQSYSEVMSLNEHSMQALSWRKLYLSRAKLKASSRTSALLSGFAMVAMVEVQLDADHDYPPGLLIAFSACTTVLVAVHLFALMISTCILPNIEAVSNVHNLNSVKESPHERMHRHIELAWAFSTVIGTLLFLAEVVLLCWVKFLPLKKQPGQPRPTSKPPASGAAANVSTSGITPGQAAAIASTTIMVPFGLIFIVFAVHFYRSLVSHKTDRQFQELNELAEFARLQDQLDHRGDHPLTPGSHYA
Chain of Short transient receptor potential channel 1 & 3/Stromal interaction molecule 1/Calcium release-activated calcium channel protein 1 (Q13507 whole entry): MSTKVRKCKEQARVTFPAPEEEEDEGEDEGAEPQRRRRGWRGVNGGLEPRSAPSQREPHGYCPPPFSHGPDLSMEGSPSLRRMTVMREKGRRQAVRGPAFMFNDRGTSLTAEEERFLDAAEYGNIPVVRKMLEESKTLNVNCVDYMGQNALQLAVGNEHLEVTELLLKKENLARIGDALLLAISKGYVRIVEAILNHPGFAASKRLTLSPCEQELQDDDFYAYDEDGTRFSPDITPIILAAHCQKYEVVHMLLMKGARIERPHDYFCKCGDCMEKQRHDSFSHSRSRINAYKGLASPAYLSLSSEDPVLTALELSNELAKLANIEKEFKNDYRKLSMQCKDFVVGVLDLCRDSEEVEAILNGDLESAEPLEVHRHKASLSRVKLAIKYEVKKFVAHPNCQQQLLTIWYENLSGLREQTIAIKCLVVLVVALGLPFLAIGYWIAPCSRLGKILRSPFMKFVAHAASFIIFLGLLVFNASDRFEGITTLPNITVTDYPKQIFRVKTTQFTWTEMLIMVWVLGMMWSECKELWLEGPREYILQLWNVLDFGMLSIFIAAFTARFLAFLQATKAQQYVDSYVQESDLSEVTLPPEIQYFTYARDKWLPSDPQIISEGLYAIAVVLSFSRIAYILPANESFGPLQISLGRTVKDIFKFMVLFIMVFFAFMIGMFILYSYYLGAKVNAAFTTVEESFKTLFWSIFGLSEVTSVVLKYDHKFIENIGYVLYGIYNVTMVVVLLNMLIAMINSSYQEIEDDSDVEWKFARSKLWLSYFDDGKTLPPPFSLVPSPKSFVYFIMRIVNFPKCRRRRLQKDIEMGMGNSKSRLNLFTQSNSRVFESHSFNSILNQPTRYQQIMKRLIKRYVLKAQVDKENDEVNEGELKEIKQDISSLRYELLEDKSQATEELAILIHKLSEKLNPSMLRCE
Chain of Short transient receptor potential channel 1 & 3/Stromal interaction molecule 1/Calcium release-activated calcium channel protein 1 (Q13586 whole entry): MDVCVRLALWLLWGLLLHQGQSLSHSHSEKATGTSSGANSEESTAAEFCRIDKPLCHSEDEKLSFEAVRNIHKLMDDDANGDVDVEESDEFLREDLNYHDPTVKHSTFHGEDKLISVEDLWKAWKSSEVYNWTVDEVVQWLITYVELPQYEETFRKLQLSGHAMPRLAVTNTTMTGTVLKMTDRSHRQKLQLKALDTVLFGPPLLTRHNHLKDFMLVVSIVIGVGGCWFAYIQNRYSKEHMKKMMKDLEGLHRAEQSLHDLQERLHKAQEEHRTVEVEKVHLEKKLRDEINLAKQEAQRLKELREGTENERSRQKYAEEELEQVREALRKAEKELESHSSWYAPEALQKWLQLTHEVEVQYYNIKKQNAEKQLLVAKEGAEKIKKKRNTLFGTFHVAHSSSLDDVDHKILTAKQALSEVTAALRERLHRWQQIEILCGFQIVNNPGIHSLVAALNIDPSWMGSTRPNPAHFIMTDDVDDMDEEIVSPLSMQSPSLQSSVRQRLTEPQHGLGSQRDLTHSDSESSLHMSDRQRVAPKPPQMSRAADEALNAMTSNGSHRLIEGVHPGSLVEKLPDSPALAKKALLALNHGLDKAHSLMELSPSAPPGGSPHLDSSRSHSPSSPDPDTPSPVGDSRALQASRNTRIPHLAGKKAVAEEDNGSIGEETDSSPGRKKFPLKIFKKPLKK
Chain of Short transient receptor potential channel 1 & 3/Stromal interaction molecule 1/Calcium release-activated calcium channel protein 1 (P48995 whole entry): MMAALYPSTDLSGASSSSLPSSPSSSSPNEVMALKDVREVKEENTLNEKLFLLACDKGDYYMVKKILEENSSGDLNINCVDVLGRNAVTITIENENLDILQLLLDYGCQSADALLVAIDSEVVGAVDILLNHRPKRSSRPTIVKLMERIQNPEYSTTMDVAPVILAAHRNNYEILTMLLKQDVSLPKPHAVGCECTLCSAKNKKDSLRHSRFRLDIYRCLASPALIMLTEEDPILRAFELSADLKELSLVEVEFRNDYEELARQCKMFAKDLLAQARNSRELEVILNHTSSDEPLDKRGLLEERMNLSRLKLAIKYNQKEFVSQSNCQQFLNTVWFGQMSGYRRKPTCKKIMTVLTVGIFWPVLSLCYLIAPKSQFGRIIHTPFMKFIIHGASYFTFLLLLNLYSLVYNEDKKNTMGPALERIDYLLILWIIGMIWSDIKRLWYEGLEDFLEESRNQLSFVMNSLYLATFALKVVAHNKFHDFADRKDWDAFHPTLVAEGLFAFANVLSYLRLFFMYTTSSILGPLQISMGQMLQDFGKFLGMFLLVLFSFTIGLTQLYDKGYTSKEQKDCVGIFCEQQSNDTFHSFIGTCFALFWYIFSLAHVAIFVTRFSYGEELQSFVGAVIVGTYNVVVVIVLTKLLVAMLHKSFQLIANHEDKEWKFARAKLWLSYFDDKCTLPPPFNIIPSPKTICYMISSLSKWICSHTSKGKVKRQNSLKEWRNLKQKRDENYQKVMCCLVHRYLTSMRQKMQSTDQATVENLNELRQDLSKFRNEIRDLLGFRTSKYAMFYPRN

[10] = Cytotoxicity against HEK cells assessed as cell viability at 10 uM by MTT assay relative to control; format: cell-based; settings: human, read-out: Activity
Summary of the method: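 Hek cells treated 24 h with compound at 10 μM; viability determined by MTT assay.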

Mus musculus [11] = experiment: Protection against cerulein-induced pancreatitis in CD1 mouse assessed as reduction in pancreatic inflammation at 40 mg/kg, ip administered at 30 and 150 mins post first cerulein addition by hematoxylin and eosin staining based microscopy; format: functional, organism-based
[12] = Drug metabolism in CD1 mouse liver microsomes assessed as ester group hydrolysis at 50 uM after 60 mins in presence of NADPH/UDPGA; format: ADME, microsome; settings: 1 h
[13] = Drug metabolism in CD1 mouse liver microsomes assessed as 1-(4-(4-(3-Carboxyphenyl)-1H-1,2,3-triazol-1-yl)phenyl)-5-(trifluoromethyl)-1H-pyrazole-4-carboxylic Acid metabolite formation at 50 uM after 60 mins by mass spectroscopic analysis; format: ADME, microsome
Mus musculus [14] = experiment: Acute toxicity in CD1 mouse assessed as mortality at 40 mg/kg, ip administered as single dose for 14 days; format: organism-based; settings: in vivo, 336 h
Mus musculus [15] = experiment: Acute toxicity in CD1 mouse assessed as histological alterations in stomach at 40 mg/kg, ip administered as single dose for 14 days; format: organism-based; settings: in vivo, 336 h
Mus musculus [16] = experiment: Acute toxicity in CD1 mouse assessed as histological alterations in brain at 40 mg/kg, ip administered as single dose for 14 days; format: organism-based; settings: in vivo, 336 h
[17] = target: Short transient receptor potential channel 1 & 3/Stromal interaction molecule 1/Calcium release-activated calcium channel protein 1 (Homo sapiens) (UniProt Q96D31+Q13507+Q13586+P48995); experiment: as §1, with “activity at 10 uM” for “activity”; format: cell-based
[18] = Plasma concentration in ip dosed CD1 mouse by LC-ESI-MS analysis; format: ADME, organism-based; settings: in vivo
Mus musculus [19] = experiment: Protection against cerulein-induced pancreatitis in CD1 mouse assessed as reduction in neutrophil infiltration at 40 mg/kg, ip administered at 30 and 150 mins post first cerulein addition by myeloperoxidase staining based spectrophotometry; format: functional, organism-based
Mus musculus [20] = experiment: Acute toxicity in CD1 mouse assessed as histological alterations in ileum at 40 mg/kg, ip administered as single dose for 14 days; format: organism-based; settings: in vivo, 336 h
[21] = system: voltage-gated calcium channel (Mus musculus); experiment: Antagonist activity at voltage-gated calcium channels in C57/BL6 mouse cerebellar granule cells assessed as inhibition of KCl-induced voltage dependent calcium entry at 10 uM by fura-2-based assay; remark: listed apart in the source
[22] = Half life in ip dosed CD1 mouse by LC-ESI-MS analysis; format: ADME, organism-based; settings: in vivo
Mus musculus [23] = experiment: Acute toxicity in CD1 mouse assessed as effect on body weight at 40 mg/kg, ip administered as single dose for 14 days; format: organism-based; settings: in vivo, 336 h
Mus musculus [24] = experiment: Protection against cerulein-induced pancreatitis in CD1 mouse assessed as reduction in pancreatic edema at 40 mg/kg, ip administered at 30 and 150 mins post first cerulein addition by hematoxylin and eosin staining based microscopy; format: functional, organism-based
[25] = Clearance in ip dosed CD1 mouse by LC-ESI-MS analysis; format: ADME, organism-based; settings: in vivo
Mus musculus [26] = experiment: Acute toxicity in CD1 mouse assessed as histological alterations in lung at 40 mg/kg, ip administered as single dose for 14 days; format: organism-based; settings: in vivo, 336 h
[27] = Metabolic stability in CD1 mouse liver S9 fraction assessed as residual compound level at 50 uM after 1 hr; format: ADME, subcellular; settings: read-out: Stability
Summary of the method: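 Hydrolytic stability measured in mouse liver S9 fraction; residual substrate quantified after 1 h incubation.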

Mus musculus [28] = experiment: Acute toxicity in CD1 mouse assessed as histological alterations in heart at 40 mg/kg, ip administered as single dose for 14 days; format: organism-based; settings: in vivo, 336 h
[29] = target: Transient receptor potential cation channel subfamily M member 8 (Homo sapiens) (UniProt Q7Z2W7); experiment: Antagonist activity at TRPM8 (unknown origin) expressed in HEK cells assessed as inhibition of menthol -mediated calcium increase at 10 uM by fura-2-based assay; format: cell-based
Chain of Transient receptor potential cation channel subfamily M member 8 (Homo sapiens) (Q7Z2W7 whole entry, looked up): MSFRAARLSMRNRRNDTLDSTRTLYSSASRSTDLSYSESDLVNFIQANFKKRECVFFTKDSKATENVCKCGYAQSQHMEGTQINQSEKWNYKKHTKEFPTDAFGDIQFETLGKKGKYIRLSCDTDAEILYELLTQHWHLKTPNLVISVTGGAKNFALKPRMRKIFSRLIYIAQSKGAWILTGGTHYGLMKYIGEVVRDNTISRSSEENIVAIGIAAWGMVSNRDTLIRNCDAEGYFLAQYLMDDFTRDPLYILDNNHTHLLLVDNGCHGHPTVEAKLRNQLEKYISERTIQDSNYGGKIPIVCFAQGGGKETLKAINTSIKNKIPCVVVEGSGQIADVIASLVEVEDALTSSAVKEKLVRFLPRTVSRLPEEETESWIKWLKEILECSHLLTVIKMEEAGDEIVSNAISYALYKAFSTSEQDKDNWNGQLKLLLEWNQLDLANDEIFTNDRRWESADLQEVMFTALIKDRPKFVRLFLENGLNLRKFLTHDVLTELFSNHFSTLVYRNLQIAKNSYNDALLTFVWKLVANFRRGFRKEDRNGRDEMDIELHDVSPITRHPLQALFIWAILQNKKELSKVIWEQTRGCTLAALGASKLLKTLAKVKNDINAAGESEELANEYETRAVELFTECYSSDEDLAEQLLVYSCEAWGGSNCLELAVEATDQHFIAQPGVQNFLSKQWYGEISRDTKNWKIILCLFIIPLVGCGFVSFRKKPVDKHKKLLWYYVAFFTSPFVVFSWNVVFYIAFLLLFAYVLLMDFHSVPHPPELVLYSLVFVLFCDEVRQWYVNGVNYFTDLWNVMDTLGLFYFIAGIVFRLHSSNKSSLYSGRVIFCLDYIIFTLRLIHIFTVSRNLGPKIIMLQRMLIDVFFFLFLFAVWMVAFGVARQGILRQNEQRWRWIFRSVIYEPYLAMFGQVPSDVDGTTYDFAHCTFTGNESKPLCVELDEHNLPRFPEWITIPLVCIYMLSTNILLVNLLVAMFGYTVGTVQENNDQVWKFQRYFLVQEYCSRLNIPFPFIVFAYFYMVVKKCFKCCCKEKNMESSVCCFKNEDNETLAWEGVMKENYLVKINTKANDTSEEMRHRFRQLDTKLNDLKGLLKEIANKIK
Summary of the method: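 TRPM8-overexpressing Hek cells; calcium rise evoked by menthol (100 μM), test compounds at 10 μM; peak amplitude read out; mean ± SEM of 600 cells from 30 plates on four separate experimental days.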

[30] = Metabolic stability in CD1 mouse plasma assessed as residual compound level at 50 uM after 30 mins by LC-UV analysis; format: ADME, cell-free; settings: read-out: Stability
Summary of the method: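 Compounds incubated in mouse plasma for 30 min; percentage of residual substrate determined.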

[31] = Drug metabolism in CD1 mouse liver microsomes assessed as ester group hydrolysis at 50 uM after 60 mins in absence of NADPH/UDPGA; format: ADME, microsome; settings: 1 h

Question: With `CCCC(C)OC(=O)c1cnn(-c2ccc(-n3cc(-c4cccc(C(=O)O)c4)nn3)cc2)c1C(F)(F)F` (stereo unspecified) as the compound, how does the Activity (Mus musculus [1]) read?
Answer: Its Activity is “Non-Toxic”.

Question: What about the Cmax [2] of the same compound?
Answer: The Cmax was 640 ng/mL.

Question: And the Activity (Mus musculus [3])?
Answer: The Activity was “Non-Toxic”.

Question: What about the inhibition [4] of the same compound?
Answer: The inhibition was “inactive”.

Question: And the Vd (Mus musculus [5])?
Answer: Its Vd is 32 L/kg.

Question: And the Activity (Mus musculus [6])?
Answer: The Activity was “Non-Toxic”.

Question: What about the inhibition [7] of the same compound?
Answer: The inhibition was “inactive”.

Question: And the Drug metabolism [8]?
Answer: Its Drug metabolism is “Metabolite_Detected”.

Question: What about the IC50 [9] of the same compound?
Answer: The IC50 was 4.4 µM.

Question: And the viability at 10 µM [10]?
Answer: The viability at 10 µM was 93.6%.

Question: And the Activity (Mus musculus [11])?
Answer: Its Activity is “Active”.

Question: What about the Drug metabolism [12] of the same compound?
Answer: The Drug metabolism was “Metabolite_Detected”.

Question: And the Drug metabolism [13]?
Answer: The Drug metabolism was “Metabolite_Notdetected”.

Question: And the Activity (Mus musculus [14])?
Answer: The Activity was “Non-Toxic”.

Question: What about the Activity (Mus musculus [15]) of the same compound?
Answer: The Activity was “Non-Toxic”.

Question: And the Activity (Mus musculus [16])?
Answer: The Activity was “Non-Toxic”.

Question: What about the Activity [17] of the same compound?
Answer: Its Activity is 17.5%.

Question: What about the concentration [18] of the same compound?
Answer: The concentration was 1200 nM.

Question: What about the Activity (Mus musculus [19]) of the same compound?
Answer: The Activity was “Active”.

Question: What about the Activity (Mus musculus [20]) of the same compound?
Answer: Its Activity is “Non-Toxic”.

Question: What about the inhibition [21] of the same compound?
Answer: The inhibition was “inactive”.

Question: What about the half-life [22] of the same compound?
Answer: The half-life was 1.3 h.

Question: And the Activity (Mus musculus [23])?
Answer: The Activity was “Non-Toxic”.

Question: What about the Activity (Mus musculus [24]) of the same compound?
Answer: Its Activity is “Active”.

Question: And the CL/F [25]?
Answer: The CL/F was 283 mL/min/kg.

Question: What about the Activity (Mus musculus [26]) of the same compound?
Answer: The Activity was “Non-Toxic”.

Question: And the remaining at 1 h, 50 µM [27]?
Answer: The remaining at 1 h, 50 µM was 73.7%.

Question: What about the Activity (Mus musculus [28]) of the same compound?
Answer: Its Activity is “Non-Toxic”.

Question: And the inhibition [29]?
Answer: The inhibition was “inactive”.

Question: And the remaining at 0.5 h, 50 µM [30]?
Answer: Its remaining at 0.5 h, 50 µM is 97.8%.

Question: What about the Drug metabolism [31] of the same compound?
Answer: The Drug metabolism was “Metabolite_Detected”.
